Most compounds without a hit are left out; they make up all but 6.1% or so of the library.
Yeast growth inh – growth inhibitors of yeast BB579 in restrictive medium, primary screen, yeast lifespan-shortening project, S. cerevisiae; OD615, 48 h; actives 0.51% (n = 140,000); inhibition, % at 10 µM;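 active means inhibition above a set limit, 3 SD over the mean compound inhibition, cut at about 44% in these data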
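Assay system: S. cerevisiae DeaD strain BB579 yeast. Medium: CSMM-D restrictive synthetic medium containing dextrose (glucose). Times: 4 h cell preincubation, 48 h compound exposure, 30 °C humidified. Signal: OD615 turbidity measurement. Benchmarks: positive control amphotericin B 10 µg/mL.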
Yeast lifespan up – compounds extending yeast replicative lifespan, primary screen, S. cerevisiae, OD615; inhibition of the nicotinamide effect, % at 10 µM; S. cerevisiae growth with nicotinamide; deaD strain in restrictive glucose medium; actives 0.68% (n = 130,000);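 active means inhibition above a set limit, placed 3 SD over the median of all compounds, cut at about 26% in these data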;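 further: 0% = nicotinamide-treated wells and 100% = cells grown without nicotinamide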
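assay system = DeaD-strain S. cerevisiae | measured by = absorbance at 615 nm | probe or stimulus = nicotinamide 1.5 mM | buffer or medium = CSMM-D glucose medium, restrictive | times = 48 h at 30 °C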
Measles CPE – compounds protecting cells from measles virus cytopathic effect, primary screen, measles RdRp inhibitor project, single point, MLSMR library, absorbance. Measles virus-infected cells, CPE protection. protection (pct of control), % at 4 µM. actives 1.5% (n = 140,000); in the data active means protection mostly above about 24%, no sharp cut-off; inactive means mostly below about 26%
WT yeast gro inh – growth inhibition of WT strain, primary screen, mitochondrial fusion inhibitor project, WT and mutant strains, chemical genetic. mitochondrial fusion phenotypic screen. inhibition, % at 10 µM. actives 2.1% (n = 190,000); in the data active means inhibition above about 58%; tested in S. cerevisiae
DAT uptake mod – changed hDAT dopamine uptake under cocaine IC80, either direction, primary screen, cocaine antagonist project, cell-based, LLC-PK1 hDAT, [14C]-dopamine uptake, MLSMR; Sodium-dependent dopamine transporter (Homo sapiens), Q01959; LLC-PK1 hDAT cells, [14C]-dopamine uptake with cocaine IC80; actives deviate in either direction; B-score at 10 µM; actives 1.3% (n = 110,000); AID 449768, 2010;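 active means Z score or B-score, a plate-position-corrected score, falls beyond the plate's 99.7% confidence bounds, in either direction; inactive means both scores lie inside the 99.7% bounds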;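 further: scored against the spread of the other compound wells on the same plate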
Target sequence (Q01959 whole entry, looked up): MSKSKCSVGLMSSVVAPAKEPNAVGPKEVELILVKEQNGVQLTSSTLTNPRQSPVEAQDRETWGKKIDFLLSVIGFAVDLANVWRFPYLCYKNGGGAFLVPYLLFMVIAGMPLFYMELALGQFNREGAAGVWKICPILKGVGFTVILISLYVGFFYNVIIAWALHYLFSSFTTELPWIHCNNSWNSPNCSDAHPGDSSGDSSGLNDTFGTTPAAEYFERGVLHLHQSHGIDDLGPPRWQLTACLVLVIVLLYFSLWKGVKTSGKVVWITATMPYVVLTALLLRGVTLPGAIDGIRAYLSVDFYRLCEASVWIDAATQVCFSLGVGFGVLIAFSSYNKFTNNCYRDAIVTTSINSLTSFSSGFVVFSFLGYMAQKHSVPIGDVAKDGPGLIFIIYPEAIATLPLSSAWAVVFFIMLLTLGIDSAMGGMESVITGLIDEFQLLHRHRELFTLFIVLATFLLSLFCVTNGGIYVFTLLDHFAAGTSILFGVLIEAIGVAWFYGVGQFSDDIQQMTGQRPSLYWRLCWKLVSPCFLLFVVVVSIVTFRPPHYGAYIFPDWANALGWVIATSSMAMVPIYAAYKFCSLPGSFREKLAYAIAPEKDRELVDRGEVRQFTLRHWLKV
RAM inhibit – inhibitors of the yeast RAM network, primary screen, dse1pr::URA3 reporter, 5-FOA selection | actives 1.8% (n = 190,000) | S. cerevisiae dse1pr::URA3 reporter, 5-FOA growth OD615, 2 d; analog-sensitive cbk1-as2 kinase mutant strain | AID 868, 2007 | inhibition, % at 50 µM;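 active means inhibition above a set limit, 3 SD over mean compound inhibition, cut at about 8.4% in these data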;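 further: 0% = DMSO-only wells with no growth and 100% = 10 µM 1-NA-PP1 full growth; inhibition rescues growth on 5-FOA so higher OD means more RAM inhibition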
An asterisk follows results filed as active; . = not tested or not shown.

SMILES	Yeast growth inh	Yeast lifespan up	Measles CPE	WT yeast gro inh	DAT uptake mod	RAM inhibit
CCOC(=O)N1CCN(C(=O)CCCn2c(=S)[nH]c3ccsc3c2=O)CC1	.	.	.	-4.2	.	2.2
COc1ccc(Nc2nc(C)cc(C)c2C(N)=O)c(OC)c1	-14.2	-4.8	3.1	3.6	0.695	0.6
COc1ccccc1-n1c(=O)oc2ccc(Cl)cc2c1=O	53.2*	-15.0	13.6	76.4*	-0.749	2.8
CC1CC1C(=O)OCC(=O)NCc1ccc(Cl)cc1Cl (stereo not given)	-28.5	-18.1	19.6	82.5*	.	-0.1
CCN(CC)CC#CCC(OC)(c1ccccc1)c1ccccc1	.	.	.	28.2	.	0.7
CCOC(=O)Cc1csc(NS(=O)(=O)c2ccc(Cl)cc2)n1	-10.9	1.9	14.3	9.7	.	-0.7
C/C(Cn1nc([N+](=O)[O-])cc1C)=N\NC(=O)c1ccc(C(C)(C)C)cc1	-11.0	-1.6	8.5	16.4	1.06	-0.7
COC(=O)c1nn(-c2cccc(C)c2)c2nnc(Cc3ccc(C)cc3)c(=O)n12	-2.9	17.6	27.0	14.1	.	0.0
CSCc1cc(N2CCOCC2)nc(SCc2ccc(Cl)c(Cl)c2)n1	-18.6	-5.0	3.9	62.2*	0.379	3.3
CC(C)(C)OC(=O)NNC(=O)NC12CC3CC(CC(C3)C1)C2	.	.	.	-4.7	.	-0.1
Cc1cc(Cl)ccc1NC(=S)N1CCN(Cc2ccc3c(c2)OCO3)CC1	-41.1	4.6	4.2	56.1	0.247	2.8
CCc1nnc(NC(=O)CSc2nnc3scc(-c4ccc(C)cc4)n23)s1	.	.	.	.	0.298	.
COc1ccccc1-c1nnc(SCc2nc3ccccc3s2)n1C	-38.3	-13.8	8.4	20.4	-0.152	0.8
Cc1ccc(CNC(=O)C(=O)NCC2OCCN2S(=O)(=O)c2cccs2)cc1 (stereo not given)	-28.3	2.3	14.7	-4.3	-0.574	2.9
NS(=O)(=O)c1ccc(CCNC(=O)NC2(C(F)(F)F)Oc3ccccc3O2)cc1	-34.6	-3.3	11.9	5.2	-6.72*	2.8
O=C(NC1CCN(C(=O)N2c3ccccc3Sc3ccccc32)CC1)c1ccccc1F	-20.6	-6.0	40.7*	35.5	-0.101	4.9
Cc1sc2nc(COC(=O)CNC(=O)c3ccc(C(C)(C)C)cc3)[nH]c(=O)c2c1C	-15.0	2.8	14.2	-4.2	.	2.7
O=C(C1=C[C@@H](C2CC2)C[C@@H](OCc2ccc(CO)cc2)O1)N1CCN(Cc2ccc3c(c2)OCO3)CC1	.	.	.	-1.9	0.0884	-0.2
Cc1nnc(SCC(=O)OC2CC(C)CCC2C(C)C)[nH]c1=O (stereo not given)	-1.4	3.4	2.8	-2.6	1	6.0
O=S(=O)(Nc1ccc(-n2cccc2)cc1)c1ccc(Cl)cc1Cl	74.3*	-25.8	14.7	87.9*	-1.59	3.0
Cc1ccc2nc(NC(=O)CSc3nnc(C)c(=O)n3N)sc2c1	-28.2	0.8	7.9	-2.5	.	8.9*
CCC(C)[C@H](N)c1cn([C@@H](Cc2cc3ccccc3[nH]2)C(=O)N2CCNCC2)nn1 (stereo not given in full)	.	.	.	-5.3	-0.000955	1.2
COCc1cc(N2CCOCC2)nc(SCc2ccc(Cl)cc2)n1	.	.	.	25.3	.	0.4
C/C(=C\c1ccccc1)C(=O)Nc1cc(C)on1	-36.3	-8.6	32.6	-16.4	-0.425	0.5
O=C(OC(C(=O)NCc1cccs1)c1ccccc1F)c1ccco1 (stereo not given)	-18.2	.	42.0*	-5.1	0.943	2.0
SMILES	Yeast growth inh	Yeast lifespan up	Measles CPE	WT yeast gro inh	DAT uptake mod	RAM inhibit
CS(=O)(=O)N1CCN(C(=O)c2ccccc2F)CC1	49.7*	-6.7	26.4	1.6	0.0554	0.8
Clc1ccc(CSc2cc3c(nn2)-c2ccccc2CC3)cc1	-43.1	-2.4	9.4	32.1	-0.587	10.3*
O=C(/C=C/c1c[nH]c2ccccc12)c1cccc2ccccc12	-46.6	-10.5	2.0	61.5*	.	0.5
FC(F)(F)c1cc(-c2ccccc2)nc(NC2CCCC2)n1	-90.9	-15.9	12.7	86.0*	0.328	2.8
CCSC1=NC(C)(C)C=C(/C=C/c2ccc(Cl)cc2Cl)N1	-64.1	-8.3	1.5	59.9*	-0.153	0.7
Cc1ccc2nc(C(=O)N3CCc4c([nH]c5ccccc45)C3c3ccccn3)cn2c1 (stereo not given)	.	.	.	24.2	.	0.0
COc1ccc(-c2nc(CN3CCCCC3c3nccn3C)c(C)o2)c(C)c1C (stereo not given)	.	.	.	74.8*	.	1.6
CCOC(=O)c1nn(-c2cccc(C)c2)c2nc(-c3ccccc3)c(C#N)c(=O)n12	7.2	-2.8	6.6	-2.0	-1.25	3.2
CC(=O)C[C@H]1c2cc(C(F)(F)F)ccc2S(=O)(=O)N1c1ccc(N(C)C)cc1	.	.	.	.	0.981	.
COc1cc(NC(=O)c2ccccc2)cc(OC)c1	-36.9	.	17.1	0.1	1.99	-1.5
COc1ccc(C(=O)N2c3cc4c(cc3C(C)=CC2(C)C)OCO4)cc1	-11.1	-0.9	6.5	59.9*	-0.565	3.7
CCCC[C@@H]1C[C@H]1[C@@H](NC(=O)c1ccco1)c1ccc(C(=O)OC)cc1	.	.	.	.	1.58	.
CC(C)(Oc1ccc(Cl)cc1)C(=O)NC1=NN(c2ccccc2)C(=O)C1	96.2*	-11.1	28.2	8.8	.	0.9
Cc1cc(C(=O)N/N=C/C=C/c2ccc3c(c2)OCO3)n[nH]1	-8.8	-21.9	24.7*	7.1	0.494	0.3
Cn1c(SCc2c(F)cccc2Cl)nc2c(c1=O)SCC2	.	.	.	66.2*	.	2.7
O=S(=O)(Nc1c(S(=O)(=O)c2ccccc2)c2nc3ccccc3nc2n1C1CCCCC1)c1ccccc1	-8.8	27.4*	5.9	-2.3	.	0.8
CCOC(=O)c1nn(-c2ccccc2)c2nnc(Cc3ccccc3)c(=O)n12	-13.1	31.6*	16.0	-8.4	.	0.9
Nc1nc(CN2CCN(c3ccccc3)CC2)nc(N2CCCc3ccccc32)n1	-35.1	3.5	87.2*	50.6	0.09	0.8
Cc1ccc(C(=O)N(c2ccccc2)C2CC(C)N(C(=O)c3ccco3)c3ccccc32)cc1 (stereo not given)	-11.8	33.9*	8.4	55.4	0	3.0
O=C1NCCc2c1[nH]c1c(Cl)ccc(Cl)c21	-17.2	-21.5	3.1	89.4*	0.13	0.5
Cc1ccc(O)c(-c2cc(-c3ccccc3C)[nH]n2)c1	98.8*	-13.7	3.6	78.5*	1.62	4.8
COc1cc(/C=C(/C#N)c2ccccc2F)ccc1OCc1ccccc1	-25.8	3.0	34.8	8.2	.	10.4*

Source: PubChem BioAssay
